Data taken from article PMC5856607 (Journal of pharmaceutical sciences, 2017).
Read-outs that look alike come from different tables or passages of the source. Blank lines part the entries; values can stand above or below the compound they belong to.

Assays:
[1] = tested on: Caco-2 cells; assay: CDF transport across Caco-2 monolayers following CDF dosing; type: in vitro ADME, human
Summary of the method: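 Caco-2 cells (passages 32–58) were grown 18–24 days on collagen-coated 0.4 μm PTFE Transwells. They were pre-incubated 30 min in pH 7.4 transport buffer with 0.1% DMSO/0.1% ethanol, then given 5 μM CDF apically or basolaterally at 37°C with 150 rpm shaking. CDF was quantified against 7.8–1000 nM standards. Clearance = transport rate/mean initial–final donor concentration. A two-compartment passive paracellular population model was fitted by QRPEM, 13 filters per direction.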

[2] = tested on: canalicular membrane of rat hepatocytes; conditions: cited from earlier work
[3] = cited from earlier work
[4] = tested on: Caco-2 cells; type: in vitro ADME, human; conditions: for Clcdf,ap, efflux clearance of CDF across the apical membrane, parameter estimate (% RSE) / Clcdf,bl, efflux clearance of CDF across the basolateral membrane, parameter estimate (% RSE) / Clhydrolysis, intracellular hydrolysis of CDFDA, parameter estimate (% RSE): control; for model predicted effect on CDF clearance across the apical membrane: co-exposure with agent; for β-adjustment factor for enhancement of basolateral membrane clearance (Clcdf,bl), estimate (% RSE): Equation 2, agent 10, 30, 100 μM; for β-adjustment factor for enhancement of CDFDA hydrolysis clearance (Clhydrolysis), estimate (% RSE): Equation 2
[5] = tested on: Caco-2 cells; type: in vitro ADME, human; conditions: for fraction of CDF in the basolateral compartment / fraction of CDF in the cell compartment at 120-minutes: average; for fraction of CDF present in the apical compartment / total CDF production, % of the CDFDA dose: mean ± standard deviation
[6] = tested on: CDFDA hydrolysis in Caco-2 cell homogenates; conditions: cited from earlier work; for effect on CDFDA hydrolysis in Caco-2 cell homogenates: 100 μM
[7] = tested on: Caco-2 cells; conditions: % of dose, cited from earlier work
[8] = tested on: Caco-2 cells; conditions: contemporaneous studies; cited from earlier work
[9] = CDFDA hydrolysis in transport buffer; type: physicochemical; conditions: 37°C
[10] = apical dosing 5 μM CDFDA, 500 simulations
[11] = basolateral dosing 5 μM CDFDA, 500 simulations
[12] = control experiments, CDFDA dosing
[13] = apical 5 μM CDFDA with 100 μM agent
[14] = apical 5 μM CDFDA with 100 μM agent, 9 filters
[15] = basolateral 5 μM CDFDA with 100 μM agent
[16] = basolateral 5 μM CDFDA with 100 μM agent, 9 filters
[17] = apical 5 μM CDFDA alone (Control)
[18] = basolateral 5 μM CDFDA alone (Control)

CDF clearance across Caco-2 cells, model based analysis, AB/BA combined, population estimate (RSE,%) ([1]; 5 μM CDF, simultaneous modeling of AB and BA directions): 1.6 × 10^−5 (11.7) mL/min
CDF clearance across Caco-2 cells, model independent analysis, AB, mean (CV,%) ([1]; apical exposure to 5 μM CDF, 5 occasions, 13 filters): 1.6 × 10^−5 (30.3) mL/min
CDF clearance across Caco-2 cells, model based analysis, AB, population estimate (RSE,%) ([1]; apical exposure to 5 μM CDF, two-compartment model): 1.3 × 10^−5 (19.0) mL/min
CDF clearance across Caco-2 cells, model independent analysis, BA, mean (CV,%) ([1]; basolateral exposure to 5 μM CDF, 5 occasions, 13 filters): 2.1 × 10^−5 (3.3) mL/min
CDF clearance across Caco-2 cells, model based analysis, BA, population estimate (RSE,%) ([1]; basolateral exposure to 5 μM CDF, two-compartment model): 2.0 × 10^−5 (10.9) mL/min
ratio of basolateral to apical dosing transcellular CDF clearance ([4]; Equations 3a–b with 3-compartment model estimates): 2.9
simulated intracellular CDF concentration, average ([4]; apical CDFDA dosing): 10 µM
Clcdf,ap, bootstrap analysis median (90% confidence interval) [4, 10]: 2.2 × 10^−5 (1.7 – 2.6 × 10^−5) mL/min
Clcdf,bl, bootstrap analysis median (90% confidence interval) [4, 10]: 1.3 × 10^−5 (1.2 – 1.4 × 10^−5) mL/min
Clcdf,ap, efflux clearance of CDF across the apical membrane, parameter estimate (% RSE) ([4]; apical dosing 5 μM CDFDA): 8.4 × 10^−5 (<0.1) mL/min
Clcdf,bl, efflux clearance of CDF across the basolateral membrane, parameter estimate (% RSE) ([4]; apical dosing 5 μM CDFDA): 5.6 × 10^−5 (0.1) mL/min
simulated intracellular CDF concentration, average ([4]; basolateral CDFDA dosing): 24 µM
Clcdf,ap, bootstrap analysis median (90% confidence interval) [4, 11]: 8.3 × 10^−5 (7.1 – 10.8 × 10^−5) mL/min
Clcdf,bl, bootstrap analysis median (90% confidence interval) [4, 11]: 5.1 × 10^−5 (3.8 – 6.7 × 10^−5) mL/min
Clcdf,ap, efflux clearance of CDF across the apical membrane, parameter estimate (% RSE) ([4]; basolateral dosing 5 μM CDFDA): 8.5 × 10^−5 (0.2) mL/min
Clcdf,bl, efflux clearance of CDF across the basolateral membrane, parameter estimate (% RSE) ([4]; basolateral dosing 5 μM CDFDA): 5.2 × 10^−5 (0.2) mL/min
fold larger apical versus basolateral membrane CDF clearance ([4]; following both apical and basolateral dosing): approximately 1.5 fold
fraction of CDF in the basolateral compartment ([5]; apical CDFDA dosing): 1.1%
fraction of CDF in the cell compartment at 120-minutes ([5]; apical CDFDA dosing): 1.5%
fraction of CDF present in the apical compartment ([5]; apical CDFDA dosing, n = 16 occasions): 4.0 ± 2.33%
fraction of CDF in the basolateral compartment ([5]; basolateral CDFDA dosing): 1.0%
fraction of CDF in the cell compartment at 120-minutes ([5]; basolateral CDFDA dosing): 1.3%
fraction of CDF present in the apical compartment ([5]; basolateral CDFDA dosing): 1.9 ± 1.24%
mean ratio of CDF cell content, basolateral versus apical dosing [5, 12]: 2.9
mean ratio of CDF flux, basolateral versus apical dosing [5, 12]: 2.9
Compound: 5 (and 6)-Carboxy-2′,7′-Dichloroflourescein [CDF]
Km ([2]; read-out: Km, high affinity state, Sprague-Dawley rats): 3 µM
Km ([2]; read-out: Km, high affinity state, Wistar rats): 9 µM
Km ([2]; read-out: Km, low affinity state, Sprague-Dawley rats): 192 µM
Km ([2]; read-out: Km, low affinity state, Wistar rats): 69 µM
protein binding [3]: 15 – 20%

Compound: CN(C)C(=O)CCSC(SCCC(=O)O)c1cccc(/C=C/c2ccc3ccc(Cl)cc3n2)c1 (stereo not shown) [MK-571]
effect on CDFDA hydrolysis in Caco-2 cell homogenates [6]: no effect
fold increase of basolateral membrane CDF clearance ([4]; 100 μM MK-571, the highest concentration evaluated): up to 2 fold
model predicted effect on CDF clearance across the apical membrane ([4]; CDFDA dosing): not altered
β-adjustment factor for enhancement of basolateral membrane clearance (Clcdf,bl), estimate (% RSE) ([4]; apical CDFDA dosing): 1.7 × 10^−2 (<0.1)
β-adjustment factor for enhancement of basolateral membrane clearance (Clcdf,bl), estimate (% RSE) ([4]; basolateral CDFDA dosing): 2.4 × 10^−2 (0.4)
basolateral to apical dosing CDF flux ratio in the presence of MK-571 ([5]; CDFDA dosing, control approximately 3): ~0.8
AB Donor (apical) CDF at 120 minutes, mean [5, 13]: 115 pmoles/well
AB Intracellular CDF at 120 minutes, mean [5, 13]: 15 pmoles/well
AB directional CDF flux, mean [5, 14]: 0.51 pmol/min
BA Donor (basolateral) CDF at 120 minutes, mean [5, 15]: 249 pmoles/well
BA Intracellular CDF at 120 minutes, mean [5, 15]: 26 pmoles/well
BA directional CDF flux, mean [5, 16]: 0.39 pmol/min

Compound: Glyceollin
effect on CDFDA hydrolysis in Caco-2 cell homogenates [6]: no effect
model predicted effect on CDF clearance across the apical membrane ([4]; CDFDA dosing): no effect on apical membrane clearance
β-adjustment factor for enhancement of basolateral membrane clearance (Clcdf,bl), estimate (% RSE) ([4]; apical CDFDA dosing): 2.2 × 10^−2 (<0.1)
β-adjustment factor for enhancement of basolateral membrane clearance (Clcdf,bl), estimate (% RSE) ([4]; basolateral CDFDA dosing): 1.8 × 10^−2 (2.9)
AB Donor (apical) CDF at 120 minutes, mean [5, 13]: 95 pmoles/well
AB Intracellular CDF at 120 minutes, mean [5, 13]: 15 pmoles/well
AB directional CDF flux, mean [5, 14]: 0.63 pmol/min
BA Donor (basolateral) CDF at 120 minutes, mean [5, 15]: 187 pmoles/well
BA Intracellular CDF at 120 minutes, mean [5, 15]: 30 pmoles/well
BA directional CDF flux, mean [5, 16]: 0.53 pmol/min

Compound: O=c1c(-c2ccc(O)cc2)coc2cc(O)cc(O)c12 [Genistein]
effect on CDFDA hydrolysis observed in vitro [6]: stimulation of CDFDA hydrolysis
model predicted effect on CDF efflux ([4]; CDFDA dosing, genistein exposure): no predicted effects
β-adjustment factor for enhancement of CDFDA hydrolysis clearance (Clhydrolysis), estimate (% RSE) ([4]; apical CDFDA dosing): 6.9 × 10^−3 (<0.1)
β-adjustment factor for enhancement of CDFDA hydrolysis clearance (Clhydrolysis), estimate (% RSE) ([4]; basolateral CDFDA dosing): 2.8 × 10^−2 (0.6)
AB Donor (apical) CDF at 120 minutes, mean [5, 13]: 301 pmoles/well
AB Intracellular CDF at 120 minutes, mean [5, 13]: 85 pmoles/well
AB directional CDF flux, mean [5, 14]: 1.25 pmol/min
BA Donor (basolateral) CDF at 120 minutes, mean [5, 15]: 427 pmoles/well
BA Intracellular CDF at 120 minutes, mean [5, 15]: 134 pmoles/well
BA directional CDF flux, mean [5, 16]: 2.68 pmol/min

Compound: CC(C)(C)C(=O)OCOP(=O)(COCCn1cnc2c(N)ncnc21)OCOC(=O)C(C)(C)C [adefovir dipivoxil]
total metabolite production ([7]; apical dosing): 93%
total metabolite production ([7]; basolateral dosing): 34%

Compound: lucifer yellow
lucifer yellow clearance [8]: 8.7 ± 0.24 × 10^−5 mL/min

fold larger CDFDA hydrolysis clearance for basolateral versus apical dosing [4]: 1.8 fold
Clhydrolysis, intracellular hydrolysis of CDFDA, parameter estimate (% RSE) ([4]; apical dosing 5 μM CDFDA): 8.2 × 10^−4 (<0.1) mL/min
Clhydrolysis, bootstrap analysis median (90% confidence interval) [4, 11]: 1.6 × 10^−3 (1.2 – 1.9 × 10^−3) mL/min
Clhydrolysis, intracellular hydrolysis of CDFDA, parameter estimate (% RSE) ([4]; basolateral dosing 5 μM CDFDA): 1.5 × 10^−3 (0.1) mL/min
half-life of CDFDA hydrolysis in transport buffer [9]: > 100 h
clearance of CDFDA hydrolysis in transport buffer ([9]; translated from half-life): 3e-07 mL/min
AB Donor (apical) CDF at 120 minutes, mean [5, 17]: 101 pmoles/well
AB Intracellular CDF at 120 minutes, mean [5, 17]: 29 pmoles/well
AB directional CDF flux, mean ([5]; apical 5 μM CDFDA alone (Control), 48 filters): 0.28 pmol/min
total CDF production, % of the CDFDA dose ([5]; apical dosing): 6.7 ± 3.10%
BA Donor (basolateral) CDF at 120 minutes, mean [5, 18]: 143 pmoles/well
BA Intracellular CDF at 120 minutes, mean [5, 18]: 83 pmoles/well
BA directional CDF flux, mean ([5]; basolateral 5 μM CDFDA alone (Control), 48 filters): 0.81 pmol/min
total CDF production, % of the CDFDA dose ([5]; basolateral dosing): 4.3 ± 1.21%
Compound: CDF diacetate [CDFDA]
